System: Fibroblast
Assay: Multiplex assay against human fibroblast
Format: toxicity, cell-based
Summary of the method: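 Imaging took place on a CQ1 microscope at 37°C and 5% CO2 once compound had been added to live cells stained at seeding with Hoechst33342, BioTracker Green Microtubule Cytoskeleton Dye, MitoTracker Red and Annexin V Alexa Fluor 680. CellPathfinder machine-learning gating classed cells as Hoechst high-intensity objects or normal cells, classed normal cells as having healthy, pyknosed or fragmented nuclei, and classed pyknosed cells as mitotic or apoptotic. Tubulin, mitochondrial-mass and membrane-permeability phenotypes are per cents of the healthy-nucleus cells.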

[1] = 12 h, 1 µM, compound concentration 1 uM, replicate 1
[2] = 12 h, 1 µM, compound concentration 1 uM, replicate 2
[3] = 12 h, 10 µM, compound concentration 10 uM, replicate 1
[4] = 12 h, 10 µM, compound concentration 10 uM, replicate 2
[5] = 24 h, 1 µM, compound concentration 1 uM, replicate 1
[6] = 24 h, 1 µM, compound concentration 1 uM, replicate 2
[7] = 24 h, 10 µM, compound concentration 10 uM, replicate 1
[8] = 24 h, 10 µM, compound concentration 10 uM, replicate 2

Cc1nc(-c2cn3c(n2)-c2ccc(-c4cnn(C(C)(C)C(N)=O)c4)cc2OCC3)n(C(C)C)n1 [TASELISIB]
Population Apoptotic (%) [1]: 85%
Population Fragmented Nuclei (%) [1]: 29%
Population Healthy Nuclei (%) [1]: 53%
Population Hoechst High Intensity Objects (%) [1]: 12%
Population Membrane Permeable-Phenotype (%) [1]: 7%
Population Mitochondria Different-Phenotype (%) [1]: 6%
Population Mitotic Cells (%) [1]: 14%
Population Normal (%) [1]: 87%
Population Pyknosed Nuclei (%) [1]: 17%
Population Tubulin-Different-Phenotype (%) [1]: 16%
Total Cell Count [1]: 221
Population Apoptotic (%) [2]: 100%
Population Fragmented Nuclei (%) [2]: 61%
Population Healthy Nuclei (%) [2]: 33%
Population Hoechst High Intensity Objects (%) [2]: 30%
Population Membrane Permeable-Phenotype (%) [2]: 15%
Population Mitochondria Different-Phenotype (%) [2]: 10%
Population Mitotic Cells (%) [2]: 0%
Population Normal (%) [2]: 69%
Population Pyknosed Nuclei (%) [2]: 5%
Population Tubulin-Different-Phenotype (%) [2]: 60%
Total Cell Count [2]: 86
Population Apoptotic (%) [3]: 71%
Population Fragmented Nuclei (%) [3]: 25%
Population Healthy Nuclei (%) [3]: 65%
Population Hoechst High Intensity Objects (%) [3]: 11%
Population Membrane Permeable-Phenotype (%) [3]: 7%
Population Mitochondria Different-Phenotype (%) [3]: 2%
Population Mitotic Cells (%) [3]: 28%
Population Normal (%) [3]: 88%
Total Cell Count [3]: 188
Population Apoptotic (%) [4]: 33%
Population Fragmented Nuclei (%) [4]: 47%
Population Healthy Nuclei (%) [4]: 43%
Population Hoechst High Intensity Objects (%) [4]: 30%
Population Membrane Permeable-Phenotype (%) [4]: 13%
Population Mitochondria Different-Phenotype (%) [4]: 13%
Population Mitotic Cells (%) [4]: 66%
Population Normal (%) [4]: 69%
Population Pyknosed Nuclei (%) [4]: 8%
Population Tubulin-Different-Phenotype (%) [4]: 0%
Total Cell Count [4]: 99
Population Apoptotic (%) [5]: 78%
Population Fragmented Nuclei (%) [5]: 32%
Population Healthy Nuclei (%) [5]: 51%
Population Hoechst High Intensity Objects (%) [5]: 14%
Population Membrane Permeable-Phenotype (%) [5]: 5%
Population Mitochondria Different-Phenotype (%) [5]: 7%
Population Mitotic Cells (%) [5]: 21%
Population Normal (%) [5]: 85%
Population Pyknosed Nuclei (%) [5]: 16%
Population Tubulin-Different-Phenotype (%) [5]: 18%
Total Cell Count [5]: 238
Population Apoptotic (%) [6]: 60%
Population Fragmented Nuclei (%) [6]: 62%
Population Healthy Nuclei (%) [6]: 30%
Population Hoechst High Intensity Objects (%) [6]: 27%
Population Membrane Permeable-Phenotype (%) [6]: 14%
Population Mitochondria Different-Phenotype (%) [6]: 0%
Population Mitotic Cells (%) [6]: 40%
Population Normal (%) [6]: 72%
Population Pyknosed Nuclei (%) [6]: 7%
Population Tubulin-Different-Phenotype (%) [6]: 47%
Total Cell Count [6]: 97
Population Apoptotic (%) [7]: 73%
Population Fragmented Nuclei (%) [7]: 23%
Population Healthy Nuclei (%) [7]: 67%
Population Hoechst High Intensity Objects (%) [7]: 13%
Population Membrane Permeable-Phenotype (%) [7]: 6%
Population Mitochondria Different-Phenotype (%) [7]: 2%
Population Mitotic Cells (%) [7]: 26%
Population Normal (%) [7]: 86%
Population Tubulin-Different-Phenotype (%) [7]: 1%
Total Cell Count [7]: 188
Population Apoptotic (%) [8]: 42%
Population Fragmented Nuclei (%) [8]: 38%
Population Healthy Nuclei (%) [8]: 51%
Population Hoechst High Intensity Objects (%) [8]: 22%
Population Membrane Permeable-Phenotype (%) [8]: 10%
Population Mitochondria Different-Phenotype (%) [8]: 15%
Population Mitotic Cells (%) [8]: 57%
Population Normal (%) [8]: 77%
Population Pyknosed Nuclei (%) [8]: 9%
Population Tubulin-Different-Phenotype (%) [8]: 5%
Total Cell Count [8]: 99

Cc1nc(Nc2n[nH]c3c2CN(C(=O)N[C@H](CN(C)C)c2ccccc2)C3(C)C)c2sccc2n1 [PF-03758309]
Population Apoptotic (%) [1]: 82%
Population Fragmented Nuclei (%) [1]: 33%
Population Healthy Nuclei (%) [1]: 48%
Population Hoechst High Intensity Objects (%) [1]: 13%
Population Membrane Permeable-Phenotype (%) [1]: 6%
Population Mitochondria Different-Phenotype (%) [1]: 2%
Population Mitotic Cells (%) [1]: 17%
Population Normal (%) [1]: 86%
Population Pyknosed Nuclei (%) [1]: 18%
Population Tubulin-Different-Phenotype (%) [1]: 2%
Total Cell Count [1]: 216
Population Apoptotic (%) [2]: 60%
Population Fragmented Nuclei (%) [2]: 54%
Population Healthy Nuclei (%) [2]: 37%
Population Hoechst High Intensity Objects (%) [2]: 28%
Population Membrane Permeable-Phenotype (%) [2]: 0%
Population Mitochondria Different-Phenotype (%) [2]: 13%
Population Mitotic Cells (%) [2]: 40%
Population Normal (%) [2]: 71%
Population Pyknosed Nuclei (%) [2]: 8%
Population Tubulin-Different-Phenotype (%) [2]: 13%
Total Cell Count [2]: 83
Population Apoptotic (%) [3]: 62%
Population Fragmented Nuclei (%) [3]: 35%
Population Healthy Nuclei (%) [3]: 51%
Population Hoechst High Intensity Objects (%) [3]: 11%
Population Membrane Permeable-Phenotype (%) [3]: 9%
Population Mitochondria Different-Phenotype (%) [3]: 10%
Population Mitotic Cells (%) [3]: 37%
Population Normal (%) [3]: 88%
Population Pyknosed Nuclei (%) [3]: 12%
Population Tubulin-Different-Phenotype (%) [3]: 32%
Total Cell Count [3]: 240
Population Apoptotic (%) [4]: 40%
Population Fragmented Nuclei (%) [4]: 57%
Population Healthy Nuclei (%) [4]: 25%
Population Hoechst High Intensity Objects (%) [4]: 39%
Population Membrane Permeable-Phenotype (%) [4]: 0%
Population Mitochondria Different-Phenotype (%) [4]: 20%
Population Mitotic Cells (%) [4]: 60%
Population Normal (%) [4]: 60%
Population Pyknosed Nuclei (%) [4]: 16%
Population Tubulin-Different-Phenotype (%) [4]: 33%
Total Cell Count [4]: 98
Population Apoptotic (%) [5]: 70%
Population Fragmented Nuclei (%) [5]: 25%
Population Healthy Nuclei (%) [5]: 53%
Population Hoechst High Intensity Objects (%) [5]: 16%
Population Membrane Permeable-Phenotype (%) [5]: 7%
Population Mitochondria Different-Phenotype (%) [5]: 8%
Population Mitotic Cells (%) [5]: 29%
Population Normal (%) [5]: 83%
Population Pyknosed Nuclei (%) [5]: 20%
Population Tubulin-Different-Phenotype (%) [5]: 7%
Total Cell Count [5]: 181
Population Apoptotic (%) [6]: 75%
Population Fragmented Nuclei (%) [6]: 59%
Population Healthy Nuclei (%) [6]: 33%
Population Hoechst High Intensity Objects (%) [6]: 28%
Population Membrane Permeable-Phenotype (%) [6]: 0%
Population Mitochondria Different-Phenotype (%) [6]: 10%
Population Mitotic Cells (%) [6]: 25%
Population Normal (%) [6]: 71%
Population Pyknosed Nuclei (%) [6]: 6%
Population Tubulin-Different-Phenotype (%) [6]: 0%
Total Cell Count [6]: 82
Population Apoptotic (%) [7]: 67%
Population Fragmented Nuclei (%) [7]: 30%
Population Healthy Nuclei (%) [7]: 54%
Population Hoechst High Intensity Objects (%) [7]: 20%
Population Membrane Permeable-Phenotype (%) [7]: 15%
Population Mitochondria Different-Phenotype (%) [7]: 6%
Population Mitotic Cells (%) [7]: 32%
Population Normal (%) [7]: 79%
Population Pyknosed Nuclei (%) [7]: 15%
Population Tubulin-Different-Phenotype (%) [7]: 40%
Total Cell Count [7]: 254
Population Apoptotic (%) [8]: 100%
Population Fragmented Nuclei (%) [8]: 48%
Population Healthy Nuclei (%) [8]: 45%
Population Hoechst High Intensity Objects (%) [8]: 34%
Population Membrane Permeable-Phenotype (%) [8]: 11%
Population Mitochondria Different-Phenotype (%) [8]: 22%
Population Mitotic Cells (%) [8]: 0%
Population Normal (%) [8]: 65%
Population Pyknosed Nuclei (%) [8]: 6%
Population Tubulin-Different-Phenotype (%) [8]: 44%
Total Cell Count [8]: 92

Source: ChEMBL document CHEMBL4689842, “EUbOPEN Chemogenomics Library wave 1” (2021)
